Here are results for 40 compounds from PubChem BioAssay AID652163 (Broad Institute, 2013).

Several values for one entry are separate records, joined by “and”; a condition that tells them apart may be missing. Identical values can stand only once. Hit rate of the full screen: of about 360,000 compounds, about 500 (0.14%) were called active.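 How the source made its calls: active means mean inhibition of at least 70% across replicates, with every replicate also reaching that level; inconclusive means mean inhibition reaches 70% but some replicates fall short; inactive means mean inhibition below 70%.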 The full list was thinned out, with actives kept by preference. Some compounds were tested as several samples or in several runs, with calls that do not always agree.

For this test, the target named is Protein S100-A4 (Homo sapiens) (UniProt P26447). Description: human S100A4 protein-peptide interaction blockers – biochemical, fluorescence polarization, TAMRA-MyoIIA peptide, primary screen (AID 652163). Particulars: at 10.7 µM, stronger effect = higher value. Put shortly: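 Test system – S100A4 monomer (human) · Compound – single-point compound testing · Schedule – 5 min incubation before reading · Probe or stimulus – TAMRA-labelled myosin IIA heavy-chain peptide probe, 5 nM · Benchmarks – neutral control DMSO, positive control TFP · Medium – Calcium-containing HEPES buffer, pH 7.2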
Chain of Protein S100-A4 (Homo sapiens) (P26447 whole entry, looked up): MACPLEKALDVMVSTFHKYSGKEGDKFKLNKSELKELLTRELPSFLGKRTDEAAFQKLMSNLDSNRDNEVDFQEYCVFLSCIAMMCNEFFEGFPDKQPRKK
As for `C[C@H]1CN([C@@H](C)CO)C(=O)c2cccc(NC(=O)Nc3ccccc3)c2O[C@@H]1CN(C)C(=O)Nc1cccc2ccccc12`, the inhibition was 8.48% (inactive).
To `O=C(N[C@H]1CC[C@@H](CCNS(=O)(=O)Cc2ccccc2)O[C@H]1CO)c1ccccc1F` belongs 106% (active); to `C[C@@H]1CCCCO[C@H](CN(C)Cc2ccccc2)[C@H](C)CN([C@H](C)CO)C(=O)c2cc(NS(=O)(=O)c3ccc(Cl)cc3)ccc2O1`, -1.24% (inactive).
As to `O=C(C[C@@H]1CC[C@@H]2[C@H](COC[C@@H](O)CN2S(=O)(=O)c2ccccc2)O1)NCC1CCCCC1`, the inhibition was -4.89% (inactive).
To `CO[C@H]1CN(C)C(=O)c2cc(NC(=O)C3CC3)ccc2OC[C@H](C)N(Cc2ccccc2)C[C@H]1C` belongs 3.65% (inactive).
Next, `C[C@@H]1CN([C@@H](C)CO)C(=O)c2cccc(NC(=O)Nc3ccccc3)c2O[C@H]1CN(C)Cc1ccccc1`: -2.48% (inactive); `CCCNC(=O)N1C[C@H](C)[C@@H](OC)CN(C)C(=O)c2ccc(NS(=O)(=O)CC(F)(F)F)cc2OC[C@@H]1C`: -4.41% (inactive); `Cc1cccc(S(=O)(=O)N2C[C@@H]3[C@H](c4ccccc42)[C@@H](CO)N3C(=O)c2ccccc2)c1`: 3.03% (inactive).
To `COc1ccc(CN(C)C[C@H]2Oc3ccc(NS(=O)(=O)c4ccc(C)cc4)cc3C(=O)N([C@@H](C)CO)C[C@H]2C)cc1` belongs -4.3% (inactive); to `Cn1c(=O)n(C)c2cc(S(=O)(=O)Nc3ccc(F)cc3)ccc21`, 0.871% (inactive); to `Cc1noc(C)c1NC(=O)Nc1ccc2c(c1)C(=O)N([C@H](C)CO)C[C@@H](C)[C@@H](CN(C)S(=O)(=O)c1ccc(Cl)cc1)OCCCC[C@H](C)O2`, 108% (active).
In the case of `CN(C)C(=O)[C@@H]1[C@@H](CO)[C@@H]2Cn3c(ccc(-c4ccccc4F)c3=O)[C@@H]2N1C(=O)C1CC1`, the inhibition is -4.07% (inactive).
Turning to `CCOc1ccc(N(CC(=O)NCCc2ccc(F)cc2)S(=O)(=O)c2ccccc2)cc1`, the inhibition was -1.04% (inactive).
For the compound `C[C@H](O)C#Cc1ccc2c(c1)O[C@H](CN(C)Cc1ccccn1)[C@H](C)CN([C@H](C)CO)S2(=O)=O`, the inhibition was -12.6% (inactive).
Next, `O=C([C@H]1N[C@H]2c3ccc(-c4ccccc4)c(=O)n3C[C@H]2[C@@H]1CO)N1CCOCC1`: -1.77% (inactive).
On to `C[C@H]1CN([C@@H](C)CO)C(=O)c2cc(-c3cccc(F)c3)cnc2O[C@@H]1CN(C)C(=O)c1ccccn1`, for which the inhibition was 1.67% (inactive).
For `C[C@@H]1CN([C@H](C)CO)C(=O)c2cccc(NS(=O)(=O)c3ccc(Cl)cc3)c2O[C@H]1CN(C)C(=O)NC1CCCCC1`, the inhibition was 3.25% (inactive).
In the case of `O=C(Nc1ccccc1F)N[C@H]1CC[C@@H](CCNS(=O)(=O)c2ccc(F)cc2)O[C@@H]1CO`, the inhibition is -5.07% (inactive).
Next, `CO[C@H]1CN(C)C(=O)c2cc(NC(=O)Nc3ccccc3F)ccc2OC[C@@H](C)N(CCC(F)(F)F)C[C@@H]1C`: -11.4% (inactive); `CNC(=O)C[C@H]1CC[C@@H]2[C@H](COc3ccc(NC(=O)Nc4ccc(F)c(F)c4)cc3C(=O)N2C)O1`: -1.52% (inactive); `Cc1noc(C)c1S(=O)(=O)N(C)C[C@@H]1OCCCC[C@H](C)Oc2ccc(NC(=O)NC3CCCCC3)cc2C(=O)N([C@@H](C)CO)C[C@H]1C`: -8.81% (inactive).
To `C[C@H]1CN([C@@H](C)CO)C(=O)c2cccc(NC(=O)c3ccncc3)c2O[C@@H]1CN(C)C` belongs 1.35% (inactive).
As to `O=C(C[C@H]1C=C[C@H](NC(=O)CN2CCOCC2)[C@@H](CO)O1)NCc1cccc(F)c1`, the inhibition was 2.82% (inactive).
To `CN(C)C(=O)[C@@H]1[C@@H](CO)[C@@H]2Cn3c(ccc(C4=CCCC4)c3=O)[C@H]1N2Cc1ccccn1` belongs 6.14% (inactive).
Next, `CCC(=O)N1CCCCN2[C@H](C1)[C@@H](c1ccc(/C=C/c3ccccc3)cc1)[C@@H]2CO`: 3.9% (inactive); `CCCC(O)C#Cc1cnc2c(c1)C(=O)N([C@H](C)CO)C[C@H](C)[C@H](CN(C)S(=O)(=O)c1ccc(C#N)cc1)O2` (stereo not given in full): -4.33% (inactive); `C[C@@H]1CN([C@H](C)CO)C(=O)c2cc(NC(=O)c3ccncc3)ccc2O[C@H]1CN(C)Cc1ccc(Oc2ccccc2)cc1`: 1.42% (inactive).
Regarding `COc1ccc(CN(C)C[C@@H]2OCCCC[C@H](C)Oc3ccc(NS(=O)(=O)c4ccc(F)cc4)cc3C(=O)N([C@@H](C)CO)C[C@@H]2C)cc1`, the inhibition was -2.85% (inactive).
With `COc1ccccc1S(=O)(=O)N[C@@H]1C=C[C@H](CC(=O)N2CCN(C)CC2)O[C@@H]1CO`, the inhibition was 59.7% (inactive).
For the compound `CO[C@H]1CN(C)C(=O)c2cc(NC(=O)C3CCC3)ccc2OC[C@H](C)N(C)C[C@H]1C`, the inhibition is 6.42% (inactive).
To `CCCNC(=O)N[C@@H]1C=C[C@H](CC(=O)NC2CCC2)O[C@H]1CO` belongs 10% (inactive).
With `C=C[C@H](OC)[C@@H](O)c1ccc(OC)c(O)c1`, the inhibition is -5.17% (inactive).
As for `C[C@H]1CN([C@@H](C)CO)C(=O)CCCn2cc(nn2)CO[C@@H]1CN(C)S(=O)(=O)c1cccs1`, the inhibition is 1.44% (inactive) and -0.084% (inactive).
Next, `C[C@@H]1CN([C@H](C)CO)C(=O)CCCn2cc(nn2)CO[C@H]1CN(C)S(C)(=O)=O`: -42.7% (inactive) and 116% (active) and -0.12% (inactive); `O=C([C@@H]1[C@@H](CO)[C@@H]2Cn3c(ccc(-c4ccccc4F)c3=O)[C@H]1N2C(=O)C1CCC1)N1CCCCC1`: 3.88% (inactive).
As for `O=C(NCC1CC1)[C@@H]1[C@@H](CO)[C@@H]2Cn3c(ccc(-c4ccncc4)c3=O)[C@H]1N2Cc1nccs1`, the inhibition is 5.95% (inactive).
Consider `O=C(C[C@H]1CC[C@@H]2[C@H](COC[C@H](O)CN2CCC(F)(F)F)O1)NCC1CC1`, for which the inhibition is -3.95% (inactive).
For `CC(C)NC(=O)N(C)C[C@H]1Oc2ncc(-c3ccc(C(=O)N(C)C)cc3)cc2C(=O)N([C@H](C)CO)C[C@H]1C`, the inhibition is -3.24% (inactive).
Next, `CCCNC(=O)N1CC(=O)N2[C@H](CO)[C@@H](c3ccc(-c4ccc(F)cc4)cc3)[C@H]2C1`: 120% (active); `COC(=O)c1cc2c(c3c4ccccc4n(S(=O)(=O)c4cccc(C)c4)c13)C(=O)N(Cc1ccccc1)C2`: -0.199% (inactive).
